From the EternaBench riboswitch data

Test system: MS2 coat protein
Experiment: apparent Kd, MS2 coat protein; higher = weaker binding; RNA-MaP array
Procedure, shortened: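 For each design, the apparent Kd is the median of binding-curve fits across its clusters. Designs measured on fewer than 10 clusters were dropped. The RNAs were transcribed from sequenced DNA templates on an Illumina sequencing chip and incubated at room temperature, with or without input ligand, with fluorescently labeled MS2 coat protein at 1.5 nM to 3 μM.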

[1] = designed as: OFF switch for flavin mononucleotide, no ligand
[2] = ligand present: flavin mononucleotide, designed as: OFF switch for flavin mononucleotide
[3] = designed as: ON switch for flavin mononucleotide, no ligand
[4] = ligand present: flavin mononucleotide, designed as: ON switch for flavin mononucleotide

Sequence | apparent Kd [1] [nM] | apparent Kd [2] [nM] | also measured
UCGUCAUUGAACAGCACAUGAGGAUCACCCAUGUUUAGAUCUAGAAGGCCUUUCUCGAAGACCCAGGAGGAUAUAGUGAAGUGG | 21.8 | 18.7 | –
UCGUGCAGAUAGGAUAUAUAGUCACUGUCGUCUAUAGAAGGAUCUACAUGAGGAUCACCCAUGUAAUGUGAGUC | 132 | 30.6 | –
UCUUCCCGCUUAGGAUAUCUUGCUAAUUUGUGUAGAGAAGGAAGUGUAAACAUGAGGAUCACCCAUGUGGCCUCCAGAUAAAGC | 12.1 | 14.9 | –
UCUUGAGGCUAGGAUAUCAUACAUAAAAGCAACUGAGAAGGAGCCACAUGAGGAUCACCCAUGUAUCCGUUAUG | 16.5 | 71.6 | –
UGACUGGUCGGAGGAUAUGGCAACACGUUUUCGCCAGAAGGCCGACAUGAGGAUCACCCAUGUGGGACACUAGGGCGACUUCCU | 166 | 35.8 | –
UGAGUGAAGGAGAAGGGUCUUCAGGAAAUACGGAAAUAACAUGAGGAUCACCCAUGUUCAAGCAGACAGGAUAUCCAAUGUUGG | – | – | apparent Kd [3]: 18.8 nM; apparent Kd [4]: 14.6 nM
UGCAGAGAUUGAGGAUAUGUAGUCGAACAUGAGGAUCACCCAUGUUUGGUCCUUCUACACACGGCACAGAAGGCAAGAAAGAGC | 15.1 | 24.3 | –
UGCAGGCGAACAGGAUAUCACACAUGAGGAUCACCCAUGUAAACUACUUAAGAAAGGGAGCCUCGUGAGAAGGGUUUCUUUGGG | 74.6 | 60.1 | –
UGCGCGAGAGGAUAUUAUCGUAACUACAUGAGGAUCACCCAUGUUUCGCCCGUAGCUGGAUAAGAAGGCUCGAGUG | 14.6 | 20.7 | –
UGGUCGCAGUGAGGAUAUCCAGUCUAGGCACACGGAGAAGGCACGCGACAUGAGGAUCACCCAUGUAGACGAUAUGCUCCAGGU | 22.1 | 31.3 | –
UGUGGAACGGAAGGAUAUGGUCACCGAUGGUCUCCAGAAGGUCCGGGUGACCGAACAAUACAUGAGGAUCACCCAUGUAGCAAA | 7 | 6.84 | –
UUACAUACCUUAGGAUAUCAUCGUAGUAGGGCAAUAUAACAUGAGGAUCACCCAUGUCUCGUGCGUGAGAAGGAAGAACGUCAU | – | – | apparent Kd [3]: 32.7 nM; apparent Kd [4]: 27.8 nM
UUAGCACAUGAGGAUCACCCAUGUUAGGAUAUCCGUUAAUAUCAGGCAAGGUCUGAAAGGAGAAGGAACAUGAA | 35.4 | 67.9 | –
UUAGGGCGGUAGAAGGAGGAUUACAUGAGGAUCACCCAUGUGGCAGGAGGCGAGGCUCAGUUACCCUAGGAUAUACAUCAGGUU | 24.9 | 21.5 | –
UUAGUGGAACGGAAGGAUAUGAGCCACCCUACAUGAGGAUCACCCAUGUGAGCGUUGGCAGCGCAUCAGAAGGUCCUCCUACGAGU | – | – | apparent Kd [3]: 6.63 nM; apparent Kd [4]: 5.9 nM
UUAUAGAGAGGAUAUACAUGAGGAUCACCCAUGUUAUUACCAAGCUUGAUGGGUAUGCGUAGAAGGCUCAUGAA | 19.1 | 35 | –
UUCAUCAACACAGGAUAUUCCGUCACAUGAGGAUCACCCAUGUAGCGCGUAGAUUACGGGCUUUCGAAGAAGGGUGUAAAGUCC | – | – | apparent Kd [3]: 54.2 nM; apparent Kd [4]: 43.3 nM
UUCCUUGUCGAGAAGGAAUGGCACUUGAGGCGAUUAGGAUAUCGAUACAUGAGGAUCACCCAUGUUGUGUCUCAUAGUAUGACA | 12 | 12.4 | –
UUGAAGAAUCACAUGAGGAUCACCCAUGUCAGGGUGAGUUUUGAGGAUAUACCGCCCAGGACUCGGUAGAAGGCAAGAAAUUAA | 553 | 562 | –
UUGAGAGGACAGAAGGUUGGGCUCUUGAUCUACGCGCGCGACAUGAGGAUCACCCAUGUGCUUCCAAAGGAUAUGUCACUCGCA | – | – | apparent Kd [3]: 138 nM; apparent Kd [4]: 44.8 nM
UUGCUCUCUUCGGCCGCCACUACACGCGAGUUGACGACUGGCGGACAUGAGGAUCACCCAUGUCAUAGGACCGGGAAUCACGCUG | – | – | apparent Kd (designed as: ON switch for tryptophan, no ligand): 13.4 nM; apparent Kd (ligand present: tryptophan, designed as: ON switch for tryptophan): 13.8 nM
UUGGUCCACAGACAUGAGGAUCACCCAUGUAGUAGUUGAAUGAGAAGGGCACUGGCUUGUCAGGUGCAGGAUAUCAGUCUAUGU | 118 | 106 | –
UUGUGUUCUUAGGAUAUACAACUUACCAUCAGAGUAGAAGGAAGGACAUGAGGAUCACCCAUGUGGGCUAGCAG | 154 | 21.7 | –
UUUAAGAGAGGAUAUGUAGAAUAUAACAUGAGGAUCACCCAUGUACAGAGUGUUAAAGUCACAGAAGGCUCCAUGU | 27.5 | 20.6 | –
UUUGAGGCAGGAUAUAACAUCUUUGACAUGAGGAUCACCCAUGUGGUGUCCCGGUUUUAAUUAGAAGGGCCAGGCU | 692 | 727 | –
UUUUUAGGACAAGGAUAUUGAAUCGCACAUGAGGAUCACCCAUGUCCUCUGCAUACAGCGGACUUCAAGAAGGUGUCGACCAAU | – | – | apparent Kd [3]: 971 nM; apparent Kd [4]: 832 nM
